Results taken from ChEMBL document CHEMBL1142709, “Discovery and evaluation of 2-anilino-5-aryloxazoles as a novel class of VEGFR2 kinase inhibitors” (J Med Chem, 2005).
Blank lines part the entries; values can stand above or below the compound they belong to.

Assays:
[1] = Inhibition of basic FGF-induced proliferation of human umbilical vein endothelial cells; assay type: functional, cell-based; details: Endothelial cell
[2] = system: HT-29; experiment: In vitro inhibition of human colon tumor HT-29 cell proliferation; assay type: functional, cell-based
[3] = Peak plasma concentration in mice following oral administration of an aqueous solution of the bis-mesylate salt of the compound; assay type: ADME, organism-based; set-up: route oral; details: mouse
Outline: (§1)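 Male CD mice (n = 2) given the bis-mesylate salt as an aqueous solution at 100 mg/kg by oral gavage, dose volume 10 mL/kg. Plasma taken from blood kept on wet ice, stored at -20 °C, protein-precipitated with four volumes of acetonitrile and analysed by HPLC/MS.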

[4] = Time at which peak plasma concentration is attained in mice following oral administration of an aqueous solution of the bis-mesylate salt of the compound; assay type: ADME, organism-based; details: mouse; outline: as §1
[5] = Area under concentration time curve in mice following oral administration of an aqueous solution of the bis-mesylate salt of the compound; assay type: ADME; details: mouse, in vivo; outline: as §1
[6] = Distribution at steady state was determined in dogs dosed at […] and 1 mg/kg po in 0.5% HPMC w/0.1%Tween 80 (n=2); assay type: ADME, organism-based, Canis lupus familiaris; details: dog, in vivo, iv, read-out: Vdss
[7] = Distribution at steady state was determined in rats dosed at […] iv in 10% HP-alpha-cyclodextrin in 0.05 M acetic acid and 10 mg/kg po in 0.5% HPMCw/0.1% Tween 80 (n=3); assay type: ADME, organism-based; details: rat, in vivo, read-out: Vdss
[8] = Half life in dogs dosed at 1 mg/kg iv in 40% […] and 1 mg/kg po in 0.5% HPMC w/0.1%Tween 80 (n=2); assay type: ADME, organism-based, Canis lupus familiaris; details: dog, in vivo
Outline: (§2)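 Male beagle dogs (n = 2). IV 1 mg/kg in 40% SBE-β-cyclodextrin and oral gavage 1 mg/kg in 0.5% HPMC/0.1% Tween 80, dose volume 0.5 mL/kg. Plasma precipitated with four volumes of acetonitrile and analysed by HPLC/MS. Parameters are averages of two dogs.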

[9] = Half life in rats dosed at […] iv in 10% HP-alpha-cyclodextrin in 0.05 M acetic acid and 10 mg/kg po in 0.5% HPMCw/0.1% Tween 80 (n=3); assay type: ADME, organism-based; details: rat, in vivo
[10] = Bioavailability of compound was determined in dogs dosed at 1 mg/kg iv in 40% […] and 1 mg/kg po in 0.5% HPMC w/0.1%Tween 80 (n=2); assay type: ADME, organism-based, Canis lupus familiaris; details: dog, in vivo; outline: as §2
[11] = Bioavailability of compound was determined in rats dosed at […] iv in 10% HP-alpha-cyclodextrin in 0.05 M acetic acid and 10 mg/kg po in 0.5% HPMCw/0.1% Tween 80 (n=3); assay type: ADME, organism-based; details: rat, in vivo

IC50 [2]: 4.5 µM | Cmax [3]: 35 µM | Tmax [4]: 4 h | AUC [5]: 102 µg·h/mL
Structure (SMILES): CCS(=O)(=O)c1ccc(OC)c(Nc2ncc(-c3cccc(-c4ccccn4)c3)o2)c1
IC50 [1]: 5.8 µM

Structure (SMILES): c1ccc(Nc2ncc(-c3ccccc3)o2)cc1 [GW549390X]
IC50 [1]: 24 µM

Structure (SMILES): COc1cc2/c(=N/c3ccc(Br)cc3F)nc[nH]c2cc1OCC1CCN(C)CC1 [VANDETANIB]
IC50 [1]: 1.2 µM

Structure (SMILES): CCS(=O)(=O)c1ccc(OC)c(Nc2ncc(-c3cccc(-c4ccccc4Cl)c3)o2)c1
IC50 [1]: 1.1 µM

Structure (SMILES): Clc1ccc(Nc2nnc(Cc3ccncc3)c3ccccc23)cc1 [VATALANIB]
IC50 [1]: 25 µM

Vd [6]: 3.74 L/kg | Vd [7]: 1.03 L/kg | half-life [8]: 3.5 h | half-life [9]: 1.6 h | bioavailability [10]: 7% | bioavailability [11]: 11%
Structure (SMILES): CCS(=O)(=O)c1ccc(OC)c(Nc2ncc(-c3cccc(-c4ccccn4)c3)o2)c1.CS(=O)(=O)O
